From paper PMC11106139 (Clinical Pharmacokinetics, 2024)

What was measured:
[1] = tested on: children with achondroplasia; details: 15 µg/kg per day, 1-year period, analysis of covariance; cited from earlier work
[2] = Population pharmacokinetic; assay type: in vivo, human; details: SOLNC 0.8 and 2 mg/mL (phase III studies and commercial formulations)
Method in brief: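 Pooled plasma data from 159 children with achondroplasia on daily subcutaneous vosoritide (2.5–30 µg/kg) across three phase II and two phase III trials. Samples were assayed by validated ELISA or electrochemiluminescence, and mostly pre-dose points were excluded. The fit was a one-compartment model with change-point first-order absorption (Ka1/Ka2) and first-order elimination, using log-transform-both-sides and SAEM/importance sampling. Covariates were added stepwise (p<0.01) with backward elimination, against a reference weight of 20 kg.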

CC[C@H](C)[C@@H]1NC(=O)[C@H](CCCNC(=N)N)NC(=O)[C@H](CC(=O)O)NC(=O)[C@H](CC(C)C)NC(=O)[C@H](CCCCN)NC(=O)[C@H](CC(C)C)NC(=O)CNC(=O)[C@H](Cc2ccccc2)NC(=O)[C@@H](NC(=O)CNC(=O)[C@H](CCCCN)NC(=O)[C@H](CO)NC(=O)[C@H](CC(C)C)NC(=O)CNC(=O)[C@H](CCCCN)NC(=O)[C@H](CCCCN)NC(=O)[C@H](CC(N)=O)NC(=O)[C@H](C)NC(=O)CNC(=O)[C@H](CCCCN)NC(=O)[C@H](Cc2ccc(O)cc2)NC(=O)[C@H](CCCCN)NC(=O)[C@H](CCCNC(=N)N)NC(=O)[C@H](C)NC(=O)[C@H](CC(N)=O)NC(=O)[C@@H]2CCCN2C(=O)[C@H](Cc2c[nH]cn2)NC(=O)[C@H](CCC(=O)O)NC(=O)[C@H](CCC(N)=O)NC(=O)CNC(=O)[C@@H]2CCCN2)CSSC[C@@H](C(=O)O)NC(=O)CNC(=O)[C@H](CC(C)C)NC(=O)CNC(=O)[C@H](CO)NC(=O)[C@H](CCSC)NC(=O)[C@H](CO)NC(=O)CNC1=O [vosoritide]
increase in annualized growth velocity (least squares mean change from baseline) compared with placebo [1]: 1.57 cm/year | effect of dosing solution concentration on relative bioavailability (F) [2]: did not have any effect on F
